Test results from ChEMBL document CHEMBL1131126, “Naamidine A is an antagonist of the epidermal growth factor receptor and an in vivo active antitumor agent” (J Med Chem, 1998).

Assays:
Assay type in all cases: functional
Mus musculus = species on record: Mus musculus; assay: Selectivity for EGF over insulin receptors
Summary of the method: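 Ratio of insulin-stimulated IC50 to EGF-stimulated IC50, both from [3H]thymidine incorporation in EGF receptor-transfected NIH3T3 cells (1 h preincubation, 16 h mitogen stimulation, 1-h label).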

A-431 [1] = assay: In vivo inhibitory activity against A431 tumor implanted in athymic mice at 12.5 mg/kg […]; conditions: Mus musculus
Summary of the method: (§1)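 A431 squamous carcinoma cells (EGF receptor-overexpressing) implanted under the kidney capsule of athymic mice, N = 6 per group. Dosed once daily for 5 days starting the day after implantation. Tumor size assessed 7 days after implantation; result given as % inhibition of tumor growth, with deaths counted per group.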

A-431 [2] = assay: In vivo inhibitory activity against A431 tumor implanted in athymic mice at 25 mg/kg […]; conditions: Mus musculus; summary of the method: as §1
A-431 [3] = assay: In vivo inhibitory activity against A431 tumor implanted in athymic mice at 3.13 mg/kg […]; conditions: Mus musculus; summary of the method: as §1
A-431 [4] = assay: In vivo inhibitory activity against A431 tumor implanted in athymic mice at 50 mg/kg […]; conditions: Mus musculus; summary of the method: as §1

Selectivity (Mus musculus) | Compound | inhibition in vivo at 12.5 mg/kg (A-431 [1]) | inhibition in vivo at 25 mg/kg (A-431 [2]) | inhibition in vivo at 3.13 mg/kg (A-431 [3]) | inhibition in vivo at 50 mg/kg (A-431 [4])
0.43 | COc1ccc(Cc2cn(Cc3ccc(O)cc3)c(NC3=NC(=O)N(C)C3=O)n2)cc1 | – | – | – | –
0.18 | COc1ccc(Cc2cn(Cc3ccc(OC)cc3)c(NC3=NC(=O)N(C)C3=O)n2)cc1 | – | – | – | –

Compound | Selectivity (Mus musculus) | inhibition in vivo at 12.5 mg/kg (A-431 [1]) | inhibition in vivo at 25 mg/kg (A-431 [2]) | inhibition in vivo at 3.13 mg/kg (A-431 [3]) | inhibition in vivo at 50 mg/kg (A-431 [4])
COc1ccc(Cc2nc(NC3=NC(=O)N(C)C3=O)n(C)c2Cc2ccc(O)cc2)cc1 | 21 | 52% | 87.4% | 35% | 96.4%
